Results reported in ChEMBL document CHEMBL2434878, “Synthesis and antimycobacterial activity of analogues of the bioactive natural products sampangine and cleistopholine” (Eur J Med Chem, 2013).

Assays:
Assay type in all cases: functional
Settings in all cases: H37Rv ATCC 27294, 144 h, read-out: GI
[1] = system: Mycobacterium tuberculosis; assay: Antimicrobial activity against Mycobacterium tuberculosis H37Rv ATCC 27294 expressing luciferase reporter gene assessed as growth inhibition at 10 uM after 6 days by luminometry relative to control
Summary of the method: (§1)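 Single-concentration screen of the luminescent H37Rv reporter strain in 7H9-10% FCS, inoculated at 50,000 RLU/ml, 6 days at 37 °C. Luminescence was read after n-decanal addition. Percent inhibition is versus the untreated culture, as the mean of triplicate cultures.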

[2] = system: Mycobacterium tuberculosis; assay: Antimicrobial activity against Mycobacterium tuberculosis H37Rv ATCC 27294 expressing luciferase reporter gene assessed as growth inhibition at 0.1 uM after 6 days by luminometry relative to control; summary of the method: as §1
[3] = system: Mycobacterium tuberculosis; assay: Antimicrobial activity against Mycobacterium tuberculosis H37Rv ATCC 27294 expressing luciferase reporter gene assessed as growth inhibition at 1 uM after 6 days by luminometry relative to control; summary of the method: as §1

Work on `O=C1c2ccccc2-c2nccc3cncc1c23` yielded an inhibition of growth at 10 µM [1] of 62%, an inhibition of growth at 0.1 µM [2] of 11% and an inhibition of growth at 1 µM [3] of 25%.

`COc1ccc(OC)c(-c2cc3c(c(C)n2)C(=O)c2ccccc2C3=O)c1` was tested, and the inhibition of growth at 10 µM [1] was 86%, the inhibition of growth at 0.1 µM [2] was less than 10% and the inhibition of growth at 1 µM [3] was 35%.

With `Cc1nc(C(C)C)cc2c1C(=O)c1ccccc1C2=O` the inhibition of growth at 10 µM [1] was 54%, the inhibition of growth at 0.1 µM [2] was less than 10% and the inhibition of growth at 1 µM [3] was 24%.

`Cc1nc(-c2ccccc2)cc2c1C(=O)c1ccccc1C2=O` showed an inhibition of growth at 10 µM [1] of 98%, an inhibition of growth at 0.1 µM [2] of 21% and an inhibition of growth at 1 µM [3] of 66%.

Work on `COc1ccc(OC)c(-c2cc3c4c(nccc4n2)-c2ccccc2C3=O)c1` yielded an inhibition of growth at 10 µM [1] of 87%, an inhibition of growth at 0.1 µM [2] of 39% and an inhibition of growth at 1 µM [3] of 75%.

`Cc1ccc(-c2cc3c(c(C)n2)C(=O)c2ccccc2C3=O)cc1` was tested, and the inhibition of growth at 10 µM [1] was 99%, the inhibition of growth at 0.1 µM [2] was 54% and the inhibition of growth at 1 µM [3] was 63%.

Work on `Cc1nc(-c2ccc(Cl)cc2)cc2c1C(=O)c1ccccc1C2=O` yielded an inhibition of growth at 10 µM [1] of 100%, an inhibition of growth at 0.1 µM [2] of 42% and an inhibition of growth at 1 µM [3] of 68%.

Compound `CC(C)(C)c1ccc(-c2cc3c4c(nccc4n2)-c2ccccc2C3=O)cc1` has an inhibition of growth at 10 µM [1] of 73%, an inhibition of growth at 0.1 µM [2] of 32% and an inhibition of growth at 1 µM [3] of 41%.

`Cc1ccc(-c2cc(O)c3c(c2)C(=O)c2ccccc2C3=O)cc1` showed an inhibition of growth at 10 µM [1] of 98%, an inhibition of growth at 0.1 µM [2] of 21% and an inhibition of growth at 1 µM [3] of 35%.

In the case of `Cc1nccc2c1C(=O)c1ccccc1C2=O`, the inhibition of growth at 10 µM [1] is reported as 58%, the inhibition of growth at 0.1 µM [2] is reported as 10% and the inhibition of growth at 1 µM [3] is reported as 22%.

With `Cc1cncc2c1C(=O)c1ccccc1C2=O` the inhibition of growth at 10 µM [1] was 48%, the inhibition of growth at 0.1 µM [2] was less than 10% and the inhibition of growth at 1 µM [3] was 11%.

`COc1ccc(-c2cc3c(c(C)n2)C(=O)c2ccccc2C3=O)cc1` was tested, and the inhibition of growth at 10 µM [1] was 100%, the inhibition of growth at 0.1 µM [2] was 32% and the inhibition of growth at 1 µM [3] was 70%.

With `Cc1nc(-c2ccc(F)cc2)cc2c1C(=O)c1ccccc1C2=O` the inhibition of growth at 10 µM [1] was 100%, the inhibition of growth at 0.1 µM [2] was 41% and the inhibition of growth at 1 µM [3] was 68%.

In the case of `CN(C)/C=C/c1cncc2c1C(=O)c1ccccc1C2=O`, the inhibition of growth at 10 µM [1] is reported as 53%, the inhibition of growth at 0.1 µM [2] is reported as less than 10% and the inhibition of growth at 1 µM [3] is reported as 17%.

Compound `Cc1nc(C(C)(C)C)cc2c1C(=O)c1ccccc1C2=O` has an inhibition of growth at 10 µM [1] of 51%, an inhibition of growth at 0.1 µM [2] of less than 10% and an inhibition of growth at 1 µM [3] of 18%.

`CN(C)/C=C/c1nc(C(C)(C)C)cc2c1C(=O)c1ccccc1C2=O` showed an inhibition of growth at 10 µM [1] of 73%, an inhibition of growth at 0.1 µM [2] of 21% and an inhibition of growth at 1 µM [3] of 53%.

Compound `COc1ccc(OC)c(-c2cc3c(c(/C=C/N(C)C)n2)C(=O)c2ccccc2C3=O)c1` has an inhibition of growth at 10 µM [1] of 87%, an inhibition of growth at 0.1 µM [2] of 35% and an inhibition of growth at 1 µM [3] of 47%.
